Data: ChEMBL document CHEMBL3407348, “Antileishmanial activity of quinazoline derivatives: synthesis, docking screens, molecular dynamic simulations and electrochemical studies” (Eur J Med Chem, 2015)
pIC50, pKd: −log10 of the molar value. In brackets after ≈: the same amount, converted by molar mass.

Legend:
Leishmania mexicana [1] = assay: Antiparasitic activity against Leishmania mexicana MHOM/BZ/61/M379 assessed as oxygen consumption at 5.74 mM during 1 hr by fluorescence assay (reference value: 100%); format: functional
Method in brief: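 Promastigotes (5 × 10⁶) were placed in microplate wells containing an oxygen-sensitive fluorophore with the test agent for 1 or 2 h. Oxygen consumption was read as fluorescence on a plate reader and expressed relative to untreated parasites (100%). Sodium cyanide served as the mitochondrial-damage control and dithionite as the oxygen-abolition control. Run in triplicate, with at least four independent experiments.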

Leishmania mexicana [2] = assay: Antiparasitic activity against promastigote form of Leishmania mexicana MHOM/BZ/61/M379 at 100 uM after 24 hrs by haemocytometer; format: functional; conditions: for inhibition at 100 µM: MHOM/BZ/61/M379, 72 h, in the assay text read “72 hrs” for “24 hrs”
Method in brief: (§1)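 Promastigotes were grown in DMEM with L-glutamine and 4,500 mg/L glucose, without bicarbonate, plus 10% fetal calf serum. Serial compound dilutions (1:10 compound:medium) were mixed with an equal volume of 2 × 10⁶ parasites/mL at 26 °C. Parasites were counted by hemacytometer in triplicate. Growth inhibition was expressed as a percentage of the no-drug control, with 100 µM used for the initial screen.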

[3] = Retention time of the compound; format: physicochemical
Method in brief: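 Reverse-phase HPLC on an RP-amide column (150 × 4.6 mm, 5 µm) with guard column. Mobile phase was 10 mM phosphate buffer pH 3.3 and acetonitrile (60:40 v/v) at 1.00 mL/min and 30 °C, with an 8 min run. UV detection at 240 and 272 nm.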

[4] = target: Bifunctional dihydrofolate reductase-thymidylate synthase (Leishmania major, UniProt P07382); assay: Binding affinity to Leishmania major DHFR
physchem = conditions: phosphate buffered saline, pH 7.4
in vitro = conditions: mouse, L929 cells
Leishmania mexicana [5] = assay: Antiparasitic activity against promastigote form of Leishmania mexicana MHOM/BZ/61/M379 after 24 hrs by haemocytometer; format: functional, organism-based; method in brief: as §1
Pteridine reductase 1 = target: T1, Pteridine reductase 1 (Leishmania major, UniProt Q01782)
T1 sequence (Q01782 whole entry): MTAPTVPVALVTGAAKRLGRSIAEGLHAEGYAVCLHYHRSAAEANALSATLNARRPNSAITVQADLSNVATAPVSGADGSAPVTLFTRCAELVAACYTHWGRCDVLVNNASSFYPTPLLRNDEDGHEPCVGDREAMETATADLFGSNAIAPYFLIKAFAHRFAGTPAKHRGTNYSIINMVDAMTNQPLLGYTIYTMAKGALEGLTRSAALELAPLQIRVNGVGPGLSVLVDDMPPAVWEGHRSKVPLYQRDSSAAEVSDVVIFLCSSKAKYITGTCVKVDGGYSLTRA

Leishmania mexicana [6] = assay: Antiparasitic activity against promastigote form of Leishmania mexicana MHOM/BZ/61/M379 after 72 hrs by haemocytometer; conditions: MHOM/BZ/61/M379, 72 h
Leishmania mexicana [7] = conditions: MHOM/BZ/61/M379, 100 uM
Leishmania mexicana [8] = conditions: MHOM/BZ/61/M379, 100 uM; remark: listed apart in the source

Bifunctional dihydrofolate reductase-thymidylate synthase, sequence (P07382 whole entry): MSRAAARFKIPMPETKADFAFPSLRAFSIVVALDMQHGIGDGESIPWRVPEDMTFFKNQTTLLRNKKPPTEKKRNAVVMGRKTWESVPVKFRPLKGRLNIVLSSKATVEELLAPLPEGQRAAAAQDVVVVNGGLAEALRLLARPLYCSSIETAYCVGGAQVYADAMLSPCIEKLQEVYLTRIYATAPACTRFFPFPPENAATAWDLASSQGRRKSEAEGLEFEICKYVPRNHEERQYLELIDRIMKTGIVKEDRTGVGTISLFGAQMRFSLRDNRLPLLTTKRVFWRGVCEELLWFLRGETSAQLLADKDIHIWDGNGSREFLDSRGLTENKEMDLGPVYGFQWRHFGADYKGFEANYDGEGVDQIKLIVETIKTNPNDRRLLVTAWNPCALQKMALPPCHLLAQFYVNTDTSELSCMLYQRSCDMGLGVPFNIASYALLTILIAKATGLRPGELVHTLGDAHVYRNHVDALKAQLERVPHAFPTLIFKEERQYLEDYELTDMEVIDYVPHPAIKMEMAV

Retention_time [3] | pKd [4] | solubility (physchem) | pKd (Pteridine reductase 1) | pIC50 (Leishmania mexicana [6]) | Compound | inhibition at 100 µM (Leishmania mexicana [2]) | other results
3.188 min | 6.12 | 510 µg/mL (≈ 1120 µM) | – | – | Nc1nc(N)c2cc(NCCn3c(C(F)(F)F)nc4cc(Cl)c(Cl)cc43)ccc2n1 | 0% | –
– | 4.80 | – | 6.58 | – | Nc1nc(N)c2cc([N+](=O)[O-])ccc2n1 | – | –
3.841 min | 6.62 | – | 5.84 | < 4.00 | Nc1nc(N)c2cc(NCc3ccc([N+](=O)[O-])cc3)ccc2n1 | 20% | –
3.081 min | 5.99 | 380 µg/mL (≈ 1350 µM) | 5.62 | – | Nc1nc(N)c2cc(NCc3ccc(O)cc3)ccc2n1 | 0% | –
3.081 min | 5.80 | 250 µg/mL (≈ 846 µM) | 5.55 | 4.84 | COc1ccc(CNc2ccc3nc(N)nc(N)c3c2)cc1 | 100% | –
– | 4.08 | > 9000 µg/mL | 4.23 | – | Nc1ccc2nc(N)nc(N)c2c1 [QUINAZOLINE-2,4,6-TRIAMINE] | 0% | –

Continued, compound first:

Compound | Retention_time [3] | pKd [4] | solubility (physchem) | pKd (Pteridine reductase 1) | pIC50 (Leishmania mexicana [6]) | inhibition at 100 µM (Leishmania mexicana [2]) | other results
O=S([O-])S(=O)[O-].[Na+].[Na+] | – | – | – | – | – | – | Activity (Leishmania mexicana [1]): 175.9%
CC1CS(=O)(=O)CCN1/N=C/c1ccc([N+](=O)[O-])o1 (stereo unspecified) [NIFURTIMOX] | – | – | – | – | – | – | viability at 48 h, 100 µM (in vitro): 42%
MEGLUMINE ANTIMONATE [listing 1 of 2 here] | – | – | – | – | – | – | inhibition (Leishmania mexicana [2]): 100%
MEGLUMINE ANTIMONATE [listing 2 of 2 here] | – | – | – | – | – | – | pIC50 (Leishmania mexicana [5]): 3.74
CCc1nc(N)nc(N)c1-c1ccc(Cl)cc1 [PYRIMETHAMINE] | – | – | – | – | 4.00 | 50% | –
COc1cc(Cc2cnc(N)nc2N)cc(OC)c1OC [TRIMETHOPRIM] | – | – | – | – | < 4.00 | 30% | survival (Leishmania mexicana [7]): 100%; survival (Leishmania mexicana [8]): 70%
